Source: ChEMBL document CHEMBL1131380, “Clarification of the binding mode of teleocidin and benzolactams to the Cys2 domain of protein kinase Cdelta by synthesis of hydrophobically modified, teleocidin-mimicking benzolactams and computational docking simulation” (J Med Chem, 1998)

What was measured:
HL-60 [1] = experiment: Effective concentration against monocytes of HL-60 cells growth inhibition; type: functional, cell-based; settings: Homo sapiens
Outline: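 HL-60 cells grown in RPMI1640 with 5% FBS (not delipidized), penicillin G and streptomycin, at 37 °C in humidified 5% CO2. Compounds taken from 2 mM ethanol stocks, with final ethanol below 0.5%. Cells seeded at about 8 × 10⁴ cells/mL and counted after 4 days. EC50 for growth inhibition.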

[2] = molecular target: Protein kinase C delta type (Homo sapiens, UniProt Q05655); experiment: Displacement of [3H]PDBu from recombinant Protein kinase C delta
Chain of Protein kinase C delta type (Q05655 whole entry): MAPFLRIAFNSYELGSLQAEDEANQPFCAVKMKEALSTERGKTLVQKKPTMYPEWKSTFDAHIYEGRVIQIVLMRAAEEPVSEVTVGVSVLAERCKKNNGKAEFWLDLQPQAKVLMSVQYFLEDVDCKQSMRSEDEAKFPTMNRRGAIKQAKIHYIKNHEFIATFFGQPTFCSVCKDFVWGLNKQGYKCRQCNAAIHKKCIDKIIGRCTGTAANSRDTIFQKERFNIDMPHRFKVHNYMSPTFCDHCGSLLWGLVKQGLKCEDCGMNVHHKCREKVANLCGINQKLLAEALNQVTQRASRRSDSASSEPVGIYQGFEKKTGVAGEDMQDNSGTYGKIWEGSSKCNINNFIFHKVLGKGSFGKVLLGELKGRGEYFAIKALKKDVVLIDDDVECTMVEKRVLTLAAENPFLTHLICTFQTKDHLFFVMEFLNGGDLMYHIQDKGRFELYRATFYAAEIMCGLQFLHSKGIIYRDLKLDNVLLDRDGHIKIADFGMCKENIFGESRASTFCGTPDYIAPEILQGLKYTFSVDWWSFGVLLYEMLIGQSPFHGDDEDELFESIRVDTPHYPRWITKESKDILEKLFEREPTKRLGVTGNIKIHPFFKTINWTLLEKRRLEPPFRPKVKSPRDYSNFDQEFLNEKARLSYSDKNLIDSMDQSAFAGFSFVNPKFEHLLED
Outline: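 Competitive binding of [3H]PDBu (Kd 2.9 nM) to recombinant PKCδ. Ki derived from the IC50 of the binding curve. Number of repetitions given per compound.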

HL-60 [3] = experiment: Effective concentration against HL-60 cell differentiation; type: functional, cell-based; settings: Homo sapiens

Row | Structure (SMILES) | EC50 (HL-60 [1]) | Ki [2] | EC50 (HL-60 [3])
1 | CC(C)[C@H]1C(=O)N[C@H](CO)Cc2ccccc2N1C | > 1000 nM | 1700 nM | 
2 | CCCCCCCCCCc1ccc2c(c1)C[C@@H](CO)NC(=O)[C@H](C(C)C)N2C |  | 32 nM | 
3 | CC(C)[C@H]1C(=O)N[C@H](CO)Cc2cc3c(cc2N1C)C1(CCC3)CCC(C)(C)CC1 |  | 14 nM | 20 nM
4 | CC(C)[C@H]1C(=O)N[C@H](CO)Cc2cc3c(cc2N1C)C1(CCCCC1)CCC3 |  | 19 nM | 70 nM
5 | CCCCCCCCCCc1ccc2c(c1)N(C)[C@@H](C(C)C)C(=O)N[C@H](CO)C2 |  | 5.9 nM | 
6 | CC(C)[C@H]1C(=O)N[C@H](CO)Cc2cc3c(cc2N1C)C(C)(C)CCC3(C)C |  | 5100 nM | 
7 | CC(C)[C@H]1C(=O)N[C@H](CO)Cc2cc3c(cc2N1C)CCCC3(C)C |  | 1700 nM | 7000 nM
8 | CCCCCCCCCCC1C(=O)N[C@H](CO)Cc2ccccc2N1C (stereo partly drawn) |  | 3 nM | 200 nM
9 | CC(C)[C@H]1C(=O)N[C@H](CO)Cc2cc3c(cc2N1C)C(C)(C)CCC3 |  | 65 nM | 
10 | C=C[C@@]1(C)CC[C@](C)(C(C)C)c2cc3c4c(c[nH]c4c21)C[C@@H](CO)NC(=O)[C@H](C(C)C)N3C | 5 nM | 0.32 nM | 
11 | CC(C)[C@H]1C(=O)N[C@H](CO)Cc2c[nH]c3cccc(c23)N1C [INDOLACTUM] | 5 nM | 80 nM | 
